{
  "source": "paper PMC7210785",
  "about": "(Cancer cell, 2019)",
  "target": "T1, RNF2 (Homo sapiens, UniProt Q99496)",
  "T1 sequence (Q99496 2-336)": "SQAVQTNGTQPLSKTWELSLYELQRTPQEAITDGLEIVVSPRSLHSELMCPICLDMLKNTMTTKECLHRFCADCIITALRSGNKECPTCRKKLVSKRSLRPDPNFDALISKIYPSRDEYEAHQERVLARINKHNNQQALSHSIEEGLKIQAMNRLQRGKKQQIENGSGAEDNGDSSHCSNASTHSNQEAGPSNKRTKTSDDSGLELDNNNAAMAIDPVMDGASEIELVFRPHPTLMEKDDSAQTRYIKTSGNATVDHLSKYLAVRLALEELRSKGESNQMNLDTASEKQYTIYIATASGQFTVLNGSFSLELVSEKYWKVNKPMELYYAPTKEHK",
  "assay_type": "cell-based",
  "procedure,_shortened": "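RNF2-PRC1 complex immunoprecipitated from PC3 cells, washed, then preincubated with test compound for 30 min at 4 °C. Products run on SDS-PAGE and immunoblotted with anti-H2A. In cells, histones acid-extracted (0.4N H2SO4) from nuclear extracts and probed for H2A/H2AUb.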",
  "data": [
    {"substance": "GW-516 [compound 4]", "values": [
      {"measurement": "IC50", "result": "~470", "unit": "nM"}
    ]}
  ]
}
